The text below walks through data of ChEMBL document CHEMBL3751698, “5,7-Disubstituted-[1,2,4]triazolo[1,5-a][1,3,5]triazines as pharmacological tools to explore the antagonist selectivity profiles toward adenosine receptors” (Eur J Med Chem, 2016).

For assay [1], the species on record is Homo sapiens. The experiment in a line: Selectivity index, ratio of Ki for human A1 adenosine receptor to Ki for human A2A adenosine receptor.
The species entered for assay [2] is Homo sapiens. Put plainly: Selectivity index, ratio of Ki for human A3 adenosine receptor to Ki for human A2A adenosine receptor.
For a further assay, the target named is T1, Adenosine receptor A3 (Homo sapiens, UniProt P0DMS8).
T1 sequence (P0DMS8 whole entry): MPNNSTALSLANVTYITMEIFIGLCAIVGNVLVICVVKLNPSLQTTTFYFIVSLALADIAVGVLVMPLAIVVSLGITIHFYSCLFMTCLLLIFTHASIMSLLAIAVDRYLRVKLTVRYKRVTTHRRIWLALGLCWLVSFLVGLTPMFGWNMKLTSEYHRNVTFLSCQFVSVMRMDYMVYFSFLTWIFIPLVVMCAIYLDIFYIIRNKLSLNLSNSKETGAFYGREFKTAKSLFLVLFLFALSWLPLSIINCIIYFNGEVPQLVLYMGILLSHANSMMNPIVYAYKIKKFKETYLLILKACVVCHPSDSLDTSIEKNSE
The experiment in a line: Displacement of [3H]HEMADO from human A3 adenosine receptor expressed in CHO cell membranes. An outline of the steps:
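Two-step centrifugation (1,000 x g, then 100,000 x g) of stably transfected CHO cells gave the membranes. Displacement of 1 nM [3H]HEMADO; nonspecific binding taken with 100 µM R-PIA. Ki computed from competition data.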
A general note: Displacement assays read how much labelled ligand stays bound in the presence of the test substance.

Another assay concerns the target T2, Adenosine receptor A2b (Homo sapiens, UniProt P29275).
T2 sequence (P29275 whole entry): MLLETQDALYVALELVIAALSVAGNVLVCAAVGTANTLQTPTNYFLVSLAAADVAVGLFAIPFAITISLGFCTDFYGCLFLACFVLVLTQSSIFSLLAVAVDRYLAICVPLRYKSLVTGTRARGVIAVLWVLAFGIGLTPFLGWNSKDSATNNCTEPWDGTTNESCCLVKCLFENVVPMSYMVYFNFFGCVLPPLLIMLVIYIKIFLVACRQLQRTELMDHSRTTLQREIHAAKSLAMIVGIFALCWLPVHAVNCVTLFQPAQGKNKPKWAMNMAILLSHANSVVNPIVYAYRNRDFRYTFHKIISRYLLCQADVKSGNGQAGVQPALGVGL
Put plainly: Antagonist activity at human A2B adenosine receptor expressed in CHO cell membranes assessed as inhibition of NECA stimulated adenylyl cyclase activity. In kind it is functional, cell-based. In outline:
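CHO cells stably expressing hA2B; crude membranes from a single high-speed spin, resuspended in 50 mM Tris/HCl pH 7.4 and used fresh. Incubated 20 min with about 150,000 cpm [α-32P]ATP in a mixture without EDTA and NaCl. IC50 for inhibition of NECA-stimulated cyclase obtained by Hill equation fit.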

Another assay addresses Adenosine receptor A2a (Homo sapiens, UniProt P29274). Put plainly: Displacement of [3H]NECA from human A2A adenosine receptor expressed in CHO cell membranes. In outline:
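Crude membranes from stably transfected CHO cells, prepared by a two-step spin (1,000 x g, then 100,000 x g). Competition with 10 nM [3H]NECA, with nonspecific binding measured in presence of 100 µM R-PIA. Ki derived from competition experiments.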

The target in the next assay is T3, Adenosine receptor A1 (Homo sapiens, UniProt P30542).
T3 sequence (P30542 whole entry): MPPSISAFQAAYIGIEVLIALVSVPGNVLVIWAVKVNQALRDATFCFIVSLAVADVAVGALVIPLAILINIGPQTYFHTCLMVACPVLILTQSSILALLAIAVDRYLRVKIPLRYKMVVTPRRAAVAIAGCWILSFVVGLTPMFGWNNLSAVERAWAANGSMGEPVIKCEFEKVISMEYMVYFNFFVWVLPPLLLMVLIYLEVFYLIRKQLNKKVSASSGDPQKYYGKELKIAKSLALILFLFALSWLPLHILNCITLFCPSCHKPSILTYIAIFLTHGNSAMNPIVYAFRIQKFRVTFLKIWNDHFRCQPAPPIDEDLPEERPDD
The experiment in a line: Displacement of [3H]CCPA from human A1 adenosine receptor expressed in CHO cell membranes. As to conditions: read-out: Ki. In outline:
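Membranes from stably transfected CHO cells (1,000 x g spin to clear nuclei and debris, then 100,000 x g pellet), resuspended in binding buffer and frozen. Competition against 1 nM [3H]CCPA; nonspecific binding defined with 1 mM theophylline. Ki calculated from competition curves.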

Each structure is given as a SMILES string. A value given as a limit tells only on which side of the number the result lay.

Chain of Adenosine receptor A2a (P29274 whole entry): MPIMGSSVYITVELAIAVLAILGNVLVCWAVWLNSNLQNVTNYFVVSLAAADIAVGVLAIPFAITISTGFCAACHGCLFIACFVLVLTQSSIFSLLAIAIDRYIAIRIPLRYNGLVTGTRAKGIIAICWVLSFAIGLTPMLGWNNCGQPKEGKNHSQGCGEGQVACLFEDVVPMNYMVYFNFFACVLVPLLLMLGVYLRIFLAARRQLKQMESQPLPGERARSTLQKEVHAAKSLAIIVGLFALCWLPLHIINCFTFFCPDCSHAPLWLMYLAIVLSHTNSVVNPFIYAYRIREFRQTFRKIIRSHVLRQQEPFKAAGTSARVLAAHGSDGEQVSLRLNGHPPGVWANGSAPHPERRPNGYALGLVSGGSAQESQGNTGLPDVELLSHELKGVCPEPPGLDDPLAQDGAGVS

For `CC(C)Nc1nc(NCc2ccccc2)n2nc(-c3ccco3)nc2n1`, the Ratio Ki in the assay filed under Homo sapiens [1] is more than 253; in the assay filed under Homo sapiens [2], 0.29. In addition, the inhibition constant (Ki) on Adenosine receptor A3 was 114 nM; on Adenosine receptor A2a it was 394 nM; at Adenosine receptor A1, more than 100000 nM. Besides, the IC50 on Adenosine receptor A2b was more than 30000 nM.
As to `CNc1nc(NC(=O)c2ccccc2)n2nc(-c3ccco3)nc2n1`, the Ratio Ki was found to be 54.1 in the assay listed under Homo sapiens [1] and 47.6 in the assay listed under Homo sapiens [2]. Besides, the values for the Ki at Adenosine receptor A3, on Adenosine receptor A2a and at Adenosine receptor A1 were 9240 nM, 194 nM and 10500 nM, respectively. In addition, the IC50 at Adenosine receptor A2b was more than 30000 nM.
For the compound `Fc1ccc(CNc2nc(NC3CCCCC3)nc3nc(-c4ccco4)nn23)cc1`, the Ratio Ki in the assay listed under Homo sapiens [1] is more than 893; in the assay filed under Homo sapiens [2] it was 11.6. Besides, the Ki at Adenosine receptor A3 is 1300 nM; at Adenosine receptor A2a it was 112 nM; at Adenosine receptor A1, more than 100000 nM. Further, at Adenosine receptor A2b, the IC50 is more than 30000 nM.
As to `CNc1nc(NC2CCCCC2)n2nc(-c3ccco3)nc2n1`, the Ratio Ki was found to be 2.52 in the assay listed under Homo sapiens [1] and 6.33 in the assay filed under Homo sapiens [2]. Also, the Ki at Adenosine receptor A3 worked out at 905 nM; on Adenosine receptor A2a, 143 nM; at Adenosine receptor A1, 361 nM. In addition, the IC50 on Adenosine receptor A2b was more than 30000 nM.
On to `CC(C)Nc1nc(NC(=O)Nc2ccccc2)n2nc(-c3ccco3)nc2n1`, for which the Ratio Ki in the assay listed under Homo sapiens [1] was determined as 13.6; in the assay listed under Homo sapiens [2], 1.96. The figures for the Ki at Adenosine receptor A3, at Adenosine receptor A2a and at Adenosine receptor A1 were 170 nM, 86.9 nM and 1180 nM, respectively. Also, the IC50 on Adenosine receptor A2b was more than 30000 nM.

The term Ki denotes the dissociation constant of the complex between target and ligand, obtained from inhibition or displacement. For orientation: IC50 means the concentration needed to halve the response being measured.
